# In ChEMBL document CHEMBL1145200, “4-Benzyl and 4-benzoyl-3-dimethylaminopyridin-2(1H)-ones: in vitro evaluation of new C-3-amino-substituted and C-5,6-alkyl-substituted analogues against clinically important HIV mutant strains” (J Med Chem, 2005):
# Experiments:
# [1] = test system: Human immunodeficiency virus 1; assay: In vitro inhibitory concentration against HIV K103N mutant strain; assay type: functional, organism-based
# Outline: (§1)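 MT4 human T-lymphoblastoid cells, grown in RPMI 1640 with 10% fetal calf serum and antibiotics at 37 °C under 5% CO2. Mutant HIV-1 strains were added at 200 CCID50/well with 30 000 cells/well across a compound concentration range. After 5 days at 37 °C, viability was read by MTT colorimetry. EC50 is the concentration giving 50% infection relative to the drug-free control.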
# [2] = test system: Human immunodeficiency virus 1; assay: Selective index value (ratio of CC50 to IC50 value)against HIV LAI cell line; assay type: functional
# Outline: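 Ratio of CC50 to IC50 against LAI. CC50 came from mock-infected MT4 cultures (30 000 cells/well) given the same compound concentration range, run in parallel with LAI-infected cultures (200 CCID50/well). Incubation was 5 days at 37 °C in 5% CO2, with MTT viability read-out.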
# [3] = test system: Human immunodeficiency virus 1; assay: In vitro inhibitory concentration against HIV-1 Y181C mutant strain; assay type: functional, organism-based; outline: as §1
# [4] = test system: Human immunodeficiency virus 1; assay: In vitro inhibitory concentration against HIV LAI cell line; assay type: functional, organism-based; settings: Human immunodeficiency virus 1, LAI
# Outline: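 HIV-1 LAI was added at 200 CCID50/well to MT4 human T-lymphoblastoid cells (30 000 cells/well) across a concentration range of compound. Cells were grown in RPMI 1640 with 10% fetal calf serum and antibiotics. After 5 days at 37 °C in 5% CO2, cell viability was read by MTT colorimetry. EC50 was the concentration giving 50% infection versus the drug-free control.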
# [5] = test system: Human immunodeficiency virus 1; assay: In vitro inhibitory concentration against HIV Y188L mutant strain; assay type: functional, organism-based; outline: as §1
# [6] = test system: Human immunodeficiency virus 1; assay: In vitro inhibitory concentration against HIV L100I mutant strain; assay type: functional, organism-based; outline: as §1
# [7] = test system: Human immunodeficiency virus 1; assay: In vitro inhibitory concentration against HIV F227C mutant strain; assay type: functional, organism-based; outline: as §1
# [8] = test system: Human immunodeficiency virus 1; assay: In vitro inhibitory concentration against HIV L100I and K103N mutant strain; assay type: functional, organism-based; outline: as §1
# [9] = test system: Human immunodeficiency virus 1; assay: In vitro inhibitory concentration against HIV G190S mutant strain; assay type: functional, organism-based; outline: as §1
# [10] = test system: Human immunodeficiency virus 1; assay: In vitro inhibitory concentration against HIV F227L and V106A mutant strain; assay type: functional, organism-based; outline: as §1
# [11] = test system: Human immunodeficiency virus 1; assay: In vitro inhibitory concentration value against HIV K103N and Y181C mutant strain; assay type: functional, organism-based; outline: as §1
# [12] = test system: Human immunodeficiency virus 1; assay: In vitro inhibitory concentration against HIV G190A mutant strain; assay type: functional, organism-based; outline: as §1
# [13] = test system: Human immunodeficiency virus 1; assay: In vitro inhibitory concentration against HIV K101E mutant strain; assay type: functional, organism-based; outline: as §1
# [14] = test system: Human immunodeficiency virus 1; assay: In vitro inhibitory concentration against HIV E138K mutant strain; assay type: functional, organism-based; outline: as §1
# [15] = test system: Human immunodeficiency virus 1; assay: In vitro inhibitory concentration against HIV K101E and K103N mutant strain; assay type: functional, organism-based; outline: as §1
# [16] = test system: Human immunodeficiency virus 1; assay: In vitro inhibitory concentration against HIV V179E mutant strain; assay type: functional, organism-based; outline: as §1
Compound,IC50 [1],SI [2],IC50 [3],IC50 [4],IC50 [5],also measured
CCC(=O)Nc1c(Cc2cc(C)cc(C)c2)c(CC)c(C)[nH]c1=O,100000 nM,25,100000 nM,3980 nM,–,–
CCc1c(C)[nH]c(=O)c(NC(C)=O)c1Cc1cc(C)cc(C)c1,20000 nM,251,25100 nM,398 nM,100000 nM,–
CCNc1c(Cc2cc(C)cc(C)c2)c(CC)c(C)[nH]c1=O,316 nM,126,100000 nM,16 nM,100000 nM,–
CCCN(C)c1c(Cc2cc(C)cc(C)c2)c(CC)c(C)[nH]c1=O,100 nM,6310,398 nM,16 nM,–,–
CCOCCN(C)c1c(Cc2cccc(C)c2)c(CC)c(C)[nH]c1=O,–,7940,–,13 nM,–,–
CCCc1c(C)[nH]c(=O)c(N(C)C)c1Cc1cc(C)cc(C)c1,79 nM,2000,316 nM,50 nM,631 nM,–
CCc1c(C)nc(O)c(N(C)C)c1C(=O)c1cccc(C)c1,–,39800,–,2.5 nM,2000 nM,–
CCc1c(C)[nH]c(=O)c(N(CC)CC)c1Cc1cc(C)cc(C)c1,398 nM,6310,1260 nM,16 nM,2510 nM,–
CCc1c(C)[nH]c(=O)c(N2CCCCC2)c1Cc1cc(C)cc(C)c1,63100 nM,158,39800 nM,631 nM,–,–
CCc1c(C)[nH]c(=O)c(N(C)CCCO)c1Cc1cccc(C)c1,316 nM,31600,1580 nM,3 nM,5010 nM,–
COCCCc1c(C)nc(O)c(N(C)C)c1C(=O)c1cc(C)cc(C)c1,10 nM,12600,50 nM,2 nM,200 nM,IC50 [6]: 8 nM
CCc1[nH]c(=O)c(N(C)C)c(Cc2cc(C)cc(C)c2)c1C,100 nM,10000,251 nM,10 nM,5010 nM,–
CCc1c(C)[nH]c(=O)c(N(C)CCO)c1Cc1cccc(C)c1,794 nM,7940,1260 nM,5 nM,12600 nM,–
CCCCNc1c(Cc2cc(C)cc(C)c2)c(CC)c(C)[nH]c1=O,2000 nM,398,5010 nM,126 nM,–,–
CCc1c(C)[nH]c(=O)c(N(C)CCCCCO)c1Cc1cc(C)cc(C)c1,100 nM,12600,126 nM,4 nM,2510 nM,–
Cc1cccc(C(=O)c2c(C)c(C)nc(O)c2N(C)C)c1,398 nM,6310,2000 nM,16 nM,50100 nM,–
CCc1c(C)[nH]c(=O)c(NC(=S)Nc2ccccc2)c1Cc1cccc(C)c1,–,25,–,3160 nM,–,–
CCc1c(C)nc(O)c(NC(=S)NC(=O)c2ccccc2)c1Cc1cccc(C)c1,100000 nM,16,100000 nM,6310 nM,100000 nM,–
CCc1c(C)[nH]c(=O)c(NCc2ccccc2)c1Cc1cc(C)cc(C)c1,3160 nM,251,10000 nM,251 nM,–,–
CCc1c(C)[nH]c(=O)c(N(C)C(C)COC)c1Cc1cc(C)cc(C)c1 (configuration not stated),79 nM,7940,398 nM,6 nM,251 nM,IC50 [7]: 869 nM; IC50 [8]: 1000 nM; IC50 [9]: 62 nM; IC50 [10]: 10000 nM; IC50 [11]: 8680 nM; IC50 [6]: 79 nM; IC50 [12]: 78 nM; IC50 [13]: 58 nM; IC50 [14]: 17 nM; IC50 [15]: 362 nM; IC50 [16]: 9 nM
CCc1c(C)[nH]c(=O)c(N(C)CCCC#N)c1Cc1cccc(C)c1,316 nM,12600,2000 nM,5 nM,3160 nM,–
Cc1cc(C)cc(Cc2cc(C)[nH]c(=O)c2N(C)C)c1,31600 nM,251,79400 nM,398 nM,100000 nM,–
Cc1cc(C)cc(Cc2c(CC(C)C)c(C)[nH]c(=O)c2N(C)C)c1,63 nM,2000,158 nM,50 nM,398 nM,–

Compound,IC50 [1],SI [2],IC50 [3],IC50 [4],IC50 [5],also measured
CCNC(=S)Nc1c(Cc2cccc(C)c2)c(CC)c(C)[nH]c1=O,–,4,–,25100 nM,–,–
CCc1c(C)[nH]c(=O)c(N2CCOCC2)c1Cc1cc(C)cc(C)c1,100000 nM,251,10000 nM,158 nM,–,–
CCc1c(C)[nH]c(=O)c(N(C)CCCSC)c1Cc1cc(C)cc(C)c1,1000 nM,398,501 nM,25 nM,–,–
CCCCN(CCCC)c1c(Cc2cc(C)cc(C)c2)c(CC)c(C)[nH]c1=O,100000 nM,2,100000 nM,50100 nM,–,–
CCc1c(C)[nH]c(=O)c(N(C)CC#N)c1Cc1cccc(C)c1,316 nM,25100,1580 nM,4 nM,12600 nM,–
CCc1c(C)[nH]c(=O)c(NC=O)c1Cc1cc(C)cc(C)c1,794 nM,1260,7940 nM,79 nM,316 nM,–
CCc1c(C)[nH]c(=O)c(NC)c1Cc1cc(C)cc(C)c1,79 nM,5010,1000 nM,10 nM,2000 nM,–
CCc1c(C)[nH]c(=O)c(-n2cccc2)c1Cc1cc(C)cc(C)c1,398 nM,1260,1260 nM,12.6 nM,2000 nM,–
CCc1nc(O)c(N(C)C)c(C(=O)c2cccc(C)c2)c1C,–,1000,–,100 nM,–,–
CCc1c(C)[nH]c(=O)c(N(Cc2ccccc2)Cc2ccccc2)c1Cc1cc(C)cc(C)c1,50100 nM,1,79400 nM,100000 nM,–,–
CCc1c(C)[nH]c(=O)c(N(C)CCCCCO)c1Cc1cccc(C)c1,501 nM,6310,1580 nM,10 nM,5010 nM,–
Cc1cc(C)cc(Cc2c(C)c(C)[nH]c(=O)c2N(C)C)c1,398 nM,2000,398 nM,5 nM,3160 nM,–
CCc1c(C)[nH]c(=O)c(N(C)CCOC)c1Cc1cc(C)cc(C)c1,63 nM,20000,316 nM,2 nM,100 nM,IC50 [7]: 339 nM; IC50 [8]: 121 nM; IC50 [9]: 42 nM; IC50 [10]: 2510 nM; IC50 [11]: 3340 nM; IC50 [6]: 3 nM; IC50 [12]: 16 nM; IC50 [13]: 10 nM; IC50 [14]: 10 nM; IC50 [15]: 69 nM; IC50 [16]: 3 nM
Cc1cc(C)cc(Cc2c(C)c(C(C)C)[nH]c(=O)c2N(C)C)c1,–,126,–,794 nM,–,–
COCCc1c(C)nc(O)c(N(C)C)c1C(=O)c1cccc(C)c1,158 nM,7940,1260 nM,4 nM,10000 nM,–
CCc1c(C)[nH]c(=O)c(NC(N)=S)c1Cc1cccc(C)c1,–,316,–,316 nM,–,–
Cc1cc(C)cc(Cc2cc[nH]c(=O)c2N(C)C)c1,39800 nM,10,100000 nM,7940 nM,–,–
CCc1c(C)[nH]c(=O)c(N(C)CCC#N)c1Cc1cccc(C)c1,–,6310,–,16 nM,–,–
CCc1c(CO)nc(O)c(N(C)C)c1C(=O)c1cc(C)cc(C)c1,3 nM,12600,72 nM,1 nM,631 nM,IC50 [7]: 234 nM; IC50 [8]: 20 nM; IC50 [9]: 2 nM; IC50 [10]: 794 nM; IC50 [11]: 149 nM; IC50 [6]: 1 nM; IC50 [12]: 3 nM; IC50 [13]: 5 nM; IC50 [14]: 4 nM; IC50 [15]: 7 nM; IC50 [16]: 1 nM
CCCNc1c(Cc2cc(C)cc(C)c2)c(CC)c(C)[nH]c1=O,1580 nM,398,15800 nM,20 nM,100000 nM,–
CCc1c(C)[nH]c(=O)c(N(C)CCOC)c1Cc1cccc(/C=C/C#N)c1,20 nM,10000,40 nM,1 nM,316 nM,IC50 [8]: 50 nM; IC50 [10]: 1000 nM; IC50 [11]: 398 nM; IC50 [6]: 8 nM
CCCC(=O)Nc1c(Cc2cc(C)cc(C)c2)c(CC)c(C)[nH]c1=O,100000 nM,1,100000 nM,100000 nM,–,–
Cc1ccnc2c1NC(=O)c1cccnc1N2C1CC1 [NEVIRAPINE],–,–,10000 nM,–,100000 nM,IC50 [7]: 135 nM; IC50 [9]: 44 nM; IC50 [10]: 163 nM; IC50 [11]: 100000 nM; IC50 [14]: 50 nM; IC50 [16]: 195 nM
